Measured values taken from ChEMBL document CHEMBL1128482, “Syntheses, calcium channel agonist-antagonist modulation activities, and voltage-clamp studies of isopropyl 1,4-dihydro-2,6-dimethyl-3-nitro-4-pyridinylpyridine-5-carboxylate racemates and enantiomers” (J Med Chem, 1995).

Assays:
[1] = species on record: Cavia porcellus; assay: Calcium channel agonist activity in guinea pig ileum longitudinal smooth muscle (GPILSM) at 10e-6 M; assay type: functional, organism-based
[2] = species on record: Cavia porcellus; assay: Calcium channel agonist activity in guinea pig left atrium (GPLA) at 10e-9 M; details: Cardiac atrium
[3] = species on record: Cavia porcellus; assay: Calcium channel agonist activity in guinea pig left atrium (GPLA) at 10e-8 M; details: Cardiac atrium
[4] = species on record: Cavia porcellus; assay: Calcium channel antagonist activity in guinea pig ileum longitudinal smooth muscle (GPILSM) at 10e-7 M; assay type: functional, organism-based
[5] = species on record: Cavia porcellus; assay: Calcium channel agonist activity in guinea pig left atrium (GPLA) at 10e-8 M; assay type: functional; details: Cardiac atrium
Method in brief: (§1)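 Isolated guinea pig left atrium: positive inotropic response was taken as the percentage increase in contractile force over the tissue's basal force measured without test compound.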

[6] = species on record: Cavia porcellus; assay: Calcium channel agonist activity in guinea pig left atrium (GPLA) at 10e-6 M; assay type: functional; details: Cardiac atrium; method in brief: as §1
[7] = species on record: Cavia porcellus; assay: Calcium channel antagonist activity in guinea pig ileum longitudinal smooth muscle (GPILSM) at 10e-6 M; assay type: functional, organism-based
[8] = species on record: Cavia porcellus; assay: Calcium channel agonist activity in guinea pig ileum longitudinal smooth muscle (GPILSM) at 10e-5 M; assay type: functional, organism-based
[9] = species on record: Cavia porcellus; assay: Calcium channel agonist activity in guinea pig left atrium (GPLA) at 10e-5 M; assay type: functional; details: Cardiac atrium; method in brief: as §1
[10] = species on record: Cavia porcellus; assay: Calcium channel agonist activity in guinea pig left atrium (GPLA) at 10e-7 M; assay type: functional; details: Cardiac atrium; method in brief: as §1
[11] = species on record: Cavia porcellus; assay: Calcium channel agonist activity in guinea pig ileum longitudinal smooth muscle (GPILSM) at 10e-7 M; assay type: functional, organism-based

**Q.** How did the EC50 [1] turn out when `CC1=NC(C)=C([N+](=O)[O-])C(c2ccccn2)/C1=C(\O)OC(C)C` (centres undefined) was run?
**A.** 5.27 µM

**Q.** And the EC50 [2]?
**A.** 0.00446 µM

**Q.** And the EC50 [3]?
**A.** 0.0458 µM

**Q.** What about the IC50 [4] of the same molecule?
**A.** 0.207 µM

**Q.** With `CC1=NC(C)=C([N+](=O)[O-])C(c2ccccn2)/C1=C(\O)OC(C)C` (racemic) as the molecule, how does the EC50 [1] read?
**A.** 5.27 µM

**Q.** What about the EC50 [5] of the same molecule?
**A.** 0.0458 µM

**Q.** What about the EC50 [6] of the same molecule?
**A.** 9.67 µM

**Q.** And the IC50 [7]?
**A.** 4.87 µM

**Q.** `CC1=NC(C)=C([N+](=O)[O-])C(c2ccncc2)/C1=C(\O)OC(C)C` (racemic) was tested. Which EC50 [8] did it give?
**A.** 35 µM

**Q.** And the EC50 [6]?
**A.** 8.05 µM

**Q.** What does the source list for `CC1=NC(C)=C([N+](=O)[O-])C(c2cccnc2)/C1=C(\O)OC(C)C` (racemic)?
**A.** EC50 [8]: 48 µM; EC50 [9]: 28.5 µM

**Q.** With `COC(=O)C1=C(C)NC(C)=C([N+](=O)[O-])C1c1ccccc1C(F)(F)F` (centres undefined) as the molecule, how does the EC50 [10] read?
**A.** 0.77 µM

**Q.** And the EC50 [11]?
**A.** 0.23 µM
